In ChEMBL document CHEMBL3352534, “A prodrug strategy for the oral delivery of a poorly soluble HCV NS5B thumb pocket 1 polymerase inhibitor using self-emulsifying drug delivery systems (SEDDS)” (Bioorg Med Chem Lett, 2015):

What was measured:
Rattus norvegicus [1] = assay: AUC in rat assessed as (E)-3-(4-(1-(2-(5-chloropyrimidin-2-yl)-3-cyclopentyl-1-methyl-1H-indole-6-carboxamido)cyclobutanecarboxamido)-2-ethoxyphenyl)acrylic acid at 10 mg/kg, po using 10.6% PEG400, 5.4% Cremophor EL, 2.6% Labrasol, 1.4% Capmul MCM in water (80%) vehicle; format: ADME, organism-based, Plasma; parameters: dose 10 mg/kg, route oral; conditions: in vivo
Procedure, shortened: (§1)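 Fasted rats were given a single 10 mg/kg oral dose, with n = 3 per dose and route. Plasma was extracted by solid-phase extraction. Analysis used HPLC with diode-array UV (200–400 nm, peak height at best S/N) or LC/MS. Calibration standards were made in blank plasma, with LOQ 7–14 ng/mL. Parameters came from noncompartmental analysis.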

[2] = Permeability across human Caco2 cells; format: ADME, cell-based; conditions: Caco-2
Rattus norvegicus [3] = assay: Cmax in rat plasma assessed as (E)-3-(4-(1-(2-(5-chloropyrimidin-2-yl)-3-cyclopentyl-1-methyl-1H-indole-6-carboxamido)cyclobutanecarboxamido)-2-ethoxyphenyl)acrylic acid at 10 mg/kg, po using 0.5% Methyl cellulose, 0.3% Tween-80, 1% N-methylpyrrolidone in water vehicle; format: ADME, organism-based; parameters: dose 10 mg/kg, route oral; conditions: in vivo; procedure, shortened: as §1
Rattus norvegicus [4] = assay: AUC in rat plasma assessed as (E)-3-(4-(1-(2-(5-chloropyrimidin-2-yl)-3-cyclopentyl-1-methyl-1H-indole-6-carboxamido)cyclobutanecarboxamido)-2-ethoxyphenyl)acrylic acid at 10 mg/kg, po using 0.5% Methyl cellulose, 0.3% Tween-80, 1% N-methylpyrrolidone in water vehicle; format: ADME, organism-based; parameters: dose 10 mg/kg, route oral; conditions: in vivo; procedure, shortened: as §1
Rattus norvegicus [5] = assay: Cmax in rat plasma assessed as (E)-3-(4-(1-(2-(5-chloropyrimidin-2-yl)-3-cyclopentyl-1-methyl-1H-indole-6-carboxamido)cyclobutanecarboxamido)-2-ethoxyphenyl)acrylic acid at 10 mg/kg, po using 10.6% PEG400, 5.4% Cremophor EL, 2.6% Labrasol, 1.4% Capmul MCM in water (80%) vehicle; format: ADME, organism-based; parameters: dose 10 mg/kg, route oral; conditions: in vivo; procedure, shortened: as §1
Rattus norvegicus [6] = assay: AUC in rat plasma assessed as (E)-3-(4-(1-(2-(5-chloropyrimidin-2-yl)-3-cyclopentyl-1-methyl-1H-indole-6-carboxamido)cyclobutanecarboxamido)-2-ethoxyphenyl)acrylic acid at 10 mg/kg, po using 10.6% PEG400, 5.4% Cremophor EL, 2.6% Labrasol, 1.4% Capmul MCM in water (80%) vehicle; format: ADME, organism-based; parameters: dose 10 mg/kg, route oral; conditions: in vivo; procedure, shortened: as §1
Rattus norvegicus [7] = assay: AUC in rat assessed as (E)-3-(4-(1-(2-(5-chloropyrimidin-2-yl)-3-cyclopentyl-1-methyl-1H-indole-6-carboxamido)cyclobutanecarboxamido)-2-ethoxyphenyl)acrylic acid at 2 mg/kg, iv; format: ADME, organism-based, Plasma; parameters: dose 2 mg/kg, route intravenous; conditions: in vivo
Procedure, shortened: (§2)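 Overnight-fasted rats received 2 mg/kg IV in 70% PEG400:30% water, n = 3. Plasma parent drug was quantified after solid-phase extraction by HPLC-UV or LC/MS against blank-plasma calibration standards (LOQ 7–14 ng/mL). Noncompartmental analysis gave the PK parameters.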

Rattus norvegicus [8] = assay: Mean residence time in rat assessed as (E)-3-(4-(1-(2-(5-chloropyrimidin-2-yl)-3-cyclopentyl-1-methyl-1H-indole-6-carboxamido)cyclobutanecarboxamido)-2-ethoxyphenyl)acrylic acid at 2 mg/kg, iv; format: ADME, organism-based; parameters: dose 2 mg/kg, route intravenous; conditions: in vivo; procedure, shortened: as §2
Rhesus monkey = assay: AUC in monkey assessed as (E)-3-(4-(1-(2-(5-chloropyrimidin-2-yl)-3-cyclopentyl-1-methyl-1H-indole-6-carboxamido)cyclobutanecarboxamido)-2-ethoxyphenyl)acrylic acid at 10 mg/kg using 10.6% PEG400, 5.4% Cremophor EL, 2.6% Labrasol, 1.4% Capmul MCM in water (80%) vehicle; format: ADME, organism-based, Macaca mulatta, Plasma; parameters: dose 10 mg/kg; conditions: in vivo
Canis familiaris = assay: AUC in dog assessed as (E)-3-(4-(1-(2-(5-chloropyrimidin-2-yl)-3-cyclopentyl-1-methyl-1H-indole-6-carboxamido)cyclobutanecarboxamido)-2-ethoxyphenyl)acrylic acid at 10 mg/kg using 10.6% PEG400, 5.4% Cremophor EL, 2.6% Labrasol, 1.4% Capmul MCM in water (80%) vehicle; format: ADME, organism-based, Canis lupus familiaris, Plasma; parameters: dose 10 mg/kg; conditions: in vivo
Rattus norvegicus [9] = assay: Total clearance in rat assessed as (E)-3-(4-(1-(2-(5-chloropyrimidin-2-yl)-3-cyclopentyl-1-methyl-1H-indole-6-carboxamido)cyclobutanecarboxamido)-2-ethoxyphenyl)acrylic acid at 2 mg/kg, iv; conditions: in vivo

AUC (Rattus norvegicus [1]): 19.3 µM·h
Papp [2]: 13 ×10⁻⁶ cm/s
Cmax (Rattus norvegicus [3]): 7.4 µM
AUC (Rattus norvegicus [4]): 25.5 µM·h
Cmax (Rattus norvegicus [5]): 2.1 µM
AUC (Rattus norvegicus [6]): 7.5 µM·h
AUC (Rattus norvegicus [7]): 20.1 µM·h
MRT (Rattus norvegicus [8]): 2.5 h
AUC (Rhesus monkey): 53 µM·h
AUC (Canis familiaris): 76 µM·h
CL (Rattus norvegicus [9]): 2.6 mL/min/kg
SMILES: CCOc1cc(NC(=O)C2(NC(=O)c3ccc4c(C5CCCC5)c(-c5ncc(Cl)cn5)n(C)c4c3)CCC2)ccc1/C=C/C(=O)O
